Sampled rows, rich in hits. Any-hit rate of the full collection: about 1.9%.
CHRM4 agonist – human M4 muscarinic receptor agonists, primary screen, CHO-K1 cells, Fluo-8 calcium fluorescence; 0.14% of 360,000 active; activation, % at 3 µM; CHO-K1 hM4/Gqi5; vehicle 0%, full acetylcholine response 100%; AID 624127, 2012; Muscarinic acetylcholine receptor M4 (Homo sapiens), P08173;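 active = activation above the run mean over all test wells plus 3 SD, cut at about 32% in these data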;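 also: peak over basal fluorescence ratio per well then scaled between controls; 0% = DMSO wells and 100% = acetylcholine at EC100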
Target sequence (P08173 whole entry, looked up): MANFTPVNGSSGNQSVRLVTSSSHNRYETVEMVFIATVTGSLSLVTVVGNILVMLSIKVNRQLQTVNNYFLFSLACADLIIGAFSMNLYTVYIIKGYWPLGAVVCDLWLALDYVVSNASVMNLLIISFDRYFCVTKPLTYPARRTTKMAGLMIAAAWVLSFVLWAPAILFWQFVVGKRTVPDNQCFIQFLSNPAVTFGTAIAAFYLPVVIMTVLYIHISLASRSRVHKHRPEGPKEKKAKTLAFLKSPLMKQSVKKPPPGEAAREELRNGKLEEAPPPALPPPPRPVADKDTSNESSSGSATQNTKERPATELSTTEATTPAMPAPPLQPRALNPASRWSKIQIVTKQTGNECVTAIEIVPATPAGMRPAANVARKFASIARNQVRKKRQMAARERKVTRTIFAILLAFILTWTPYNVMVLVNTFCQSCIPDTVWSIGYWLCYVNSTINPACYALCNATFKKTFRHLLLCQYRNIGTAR
CHRM4 antagonist – human M4 muscarinic receptor antagonists, primary screen, CHO cells, Fluo-8 calcium fluorescence; Muscarinic acetylcholine receptor M4 (Homo sapiens), P08173; CHO-hM4 cells, ACh EC80; inhibition, % at 3 µM; 0.73% of 360,000 active; AID 624125, 2012;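 active = inhibition above its plate's cutoff, the mean inhibition of sample wells plus 3 SD, cut at about 27% in these data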;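 also: 0% = acetylcholine EC80 with DMSO and 100% = DMSO without agonist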
CHRM5 PAM – human M5 muscarinic receptor positive allosteric modulators, primary screen, CHO-K1 cells, Fluo-8 calcium fluorescence. Muscarinic acetylcholine receptor M5 (Homo sapiens), P08912. 0.3% of 360,000 active. activation, % at 3 µM. CHO-K1 hM5, ACh EC20 PAM; 0% = ACh EC20, 100% = ACh EC100;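 active = activation above the run cutoff, the mean activation of all test compounds plus 3 SD, cut at about 18% in these data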
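system = human M5 receptor in CHO-K1 cells | reagent = EC20 acetylcholine as agonist stimulus | compound dosing = single-point, 3 µM nominal | incubation = Fluo-8 loading 80 min at 37 °C plus 30 min room temperature | detection = Fluo-8 calcium dye fluorescence, kinetic read | benchmarks = low control EC20 acetylcholine (0%), high control EC100 acetylcholine (100%)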
CHRM5 agonist – human M5 muscarinic receptor agonists, primary screen, CHO-K1 cells, Fluo-8 calcium fluorescence; activation, % at 3 µM; CHO-K1 hM5 cells; 0% DMSO wells, 100% maximal acetylcholine response; 0.19% of 360,000 active;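 active = activation above the run's mean over test compounds plus 3 SD, cut at about 23% in these data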;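 also: signal is peak over basal fluorescence ratio across the kinetic read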
M4 PAM – human M4 muscarinic receptor positive allosteric modulators, primary screen, CHO-K1 cells, Fluo-8 calcium fluorescence. CHO-K1 hM4/Gqi5, ACh EC20; 0% = ACh EC20, 100% = maximal ACh. activation, % at 3 µM. 0.4% of 360,000 active. AID 624126, 2012;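 active = activation above its plate's cutoff, the mean activation of sample wells plus 3 SD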
CHRM5 antagonist – human M5 muscarinic receptor antagonists, primary screen, CHO cells, Fluo-8 calcium fluorescence; Muscarinic acetylcholine receptor M5 (Homo sapiens), P08912; CHO-hM5 cells, ACh EC80; inhibition, % at 3 µM; 0.59% of 360,000 active;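 active = inhibition above a per-plate cutoff, the mean of that plate's test compounds plus 3 SD, cut at about 27% in these data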;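 also: 0% = acetylcholine EC80 with DMSO and 100% = DMSO without agonist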
Starred values were filed as active, the others as inactive.

SMILES	CHRM4 agonist	CHRM4 antagonist	CHRM5 PAM	CHRM5 agonist	M4 PAM	CHRM5 antagonist
CCCCOc1ccc(C(=O)NCCN2CCC(n3c(=O)[nH]c4ccccc43)CC2)cc1	13.0	58.6*	-10.6	-2.0	-14.8	8.6
COc1ccc(S(=O)(=O)N2CCCCCC2)cc1C(=O)NCc1ccccc1Cl	-0.2	-2.6	-0.9	0.4	25.5*	-1.9
Cc1cc(O)c(C(C)C)cc1NC(=O)Nc1ccc([N+](=O)[O-])cc1	5.3	-7.1	-2.6	0.5	1.1	17.8
O=C(Nc1ccccc1-c1ccccc1)NC1CC2CCCC(C1)N2Cc1ccc(F)cc1 (stereo not drawn)	0.8	58.4*	-19.6	-9.9	-22.9	34.5*
c1ccc(CNc2nc(NCCc3ccncc3)c3sccc3n2)cc1	154.7*	100.2*	-20.5	95.8*	-16.5	98.5*
CC(=O)OCCN(C)c1cc(SC(C)C)c2nonc2c1[N+](=O)[O-]	2.4	-3.3	-3.5	-0.1	-3.5	10.1
O=S1(=O)Nc2c(ccc3cccnc23)-c2ccccc21	1.5	30.1*	-3.5	0.5	-6.8	31.4*
COC(=O)c1ccc(-c2nc(O)c3cnccn23)cc1	34.4*	-3.3	-1.0	-4.4	2.8	8.3
COc1cc(/C=C/C(=O)c2ccc3c(c2)OCO3)cc(Cl)c1O	124.7*	32.4*	-15.2	50.0*	-27.2	33.2*
CC(O)(C#CCN1CCOCC1)c1ccccc1 (stereo not drawn)	-0.2	6.2	0.5	-2.3	-1.9	8.4
Cc1ccc2c(c1)C(=O)C(=O)N2Cc1ccc(Br)cc1	16.2	-1.0	-0.3	30.6*	2.0	16.6
CCN1C(=O)/C(=C/c2c(C)nn(C)c2C)SC1=S	3.6	1.9	-7.0	-5.1	30.5*	10.6
Cc1noc(C)c1C(=O)Nc1ccc(S(=O)(=O)N2CCC(C)CC2)cc1	11.3	1.4	-1.4	9.1	-5.4	0.7
CCCCOC(=O)C1=C(C)NC(=O)NC1c1ccc(OC)cc1 (stereo not drawn)	0.6	-6.5	18.1*	-1.8	1.1	-8.6
Cc1ccc(N(C)S(=O)(=O)c2cccc(C(=O)OCC(=O)c3c(N)n(C)c(=O)n(C)c3=O)c2)cc1	22.2	29.6*	-33.1	2.8	-11.2	14.0
CCCCN(C(=O)c1c(CC)noc1C)c1c(N)n(CCC)c(=O)[nH]c1=O	1.1	-16.7	7.4	1.1	6.6	0.5
C[C@H](CO)N1C[C@H](C)[C@@H](CN(C)C(=O)c2cccnc2)Oc2ncc(Br)cc2C1=O	0.6	-2.5	0.8	-1.4	-0.3	0.1
Cc1ccc2nc(NCCNC(=O)c3ccccc3)c(C#N)cc2c1	0.1	51.1*	11.7	0.1	-14.0	4.6
S=C1NC[C@H](Cc2cccc3ccccc23)N1CC1CCCCC1	4.2	-4.2	6.8	-1.1	9.6	5.5
CCCCNC(=S)Nc1ccc(Cl)cc1	6.7	4.4	-9.0	3.6	-4.4	4.1
CCOc1ccc(S(=O)(=O)N(C)CC(=O)NC2CC2)cc1	0.1	-3.1	-3.5	-5.6	12.1	14.5
Cc1c(C(=O)O)sc(=S)n1-c1ccccc1	1.8	-4.8	-0.6	-0.1	19.7*	10.6
OC[C@H]1O[C@@H](c2nc(-c3ccc(C4OCCO4)cc3)no2)[C@H](O)[C@@H]1O	-0.1	-5.6	-3.2	0.5	3.9	8.9
COc1cccc(NC(=S)NC(=O)Cc2ccc(Cl)cc2)c1	29.2	-0.2	0.9	36.2*	-4.6	11.9
COc1ccc(C(c2c(C)n(C)n(-c3ccccc3)c2=O)c2c(C)n(C)n(-c3ccccc3)c2=O)c(OC)c1OC	0.5	-8.8	6.7	-3.5	2.3	5.7
SMILES	CHRM4 agonist	CHRM4 antagonist	CHRM5 PAM	CHRM5 agonist	M4 PAM	CHRM5 antagonist
COc1ccccc1C(C[N+](=O)[O-])c1c(N)n(C)c(=O)n(C)c1=O (stereo not drawn)	0.2	-0.8	-0.3	-2.5	-5.2	7.2
COCO/C=C(\NC(C)=O)c1ccccc1	1.5	-6.0	10.9	5.2	7.0	-3.8
C[C@@H](CSc1ccc(Br)cc1)CN1CC[C@H](NC(=O)OCc2ccccc2)CCC1=O	16.6	28.0*	-15.3	2.1	-5.1	14.9
COc1cc(C(=O)N(C)CC2CCN(CCc3cccc(C(F)(F)F)c3)CC2)ccc1C	3.4	10.5	-5.8	-15.6	-13.1	-3.0
O=C(NCc1ccccc1)NC1(C(=O)N2CCOCC2)CCCCC1	0.4	24.4	42.0*	-3.3	-1.4	-8.3
COc1cccc(Cn2nnc(C(=O)Nc3cc(C)ccc3OC)c2N)c1	0.3	-12.6	-6.2	-2.1	18.3*	2.2
COC(=O)C1=CN(Cc2cccs2)C=C(C(=O)OC)C1c1ccc(OC)cc1OC	-1.3	-3.5	-14.6	-3.8	0.7	26.9*
Cc1sc2nc(CN3CCOCC3)nc(N3CCOCC3)c2c1C	0.0	3.0	-2.5	-1.8	8.1	-3.0
CN(C)C/C=C/C(O)(c1ccccc1)c1ccccc1	0.4	55.0*	-35.8	-19.1	-54.0	45.1*
COc1ccc(C(C)=O)cc1CC(=O)Nc1cccc(S(=O)(=O)N2CCOCC2)c1	1.6	0.1	3.5	1.6	3.5	-1.9
Cn1ncc(Cl)c1C(=O)N1CCN(c2ccc(Cl)c(Cl)c2)CC1	16.0	-8.0	-15.3	2.5	-0.1	29.1*
CCCCN(CC)Cc1c(O)ccc2c(-c3ccccc3)cc(=O)oc12	-0.4	27.5*	2.9	-12.2	-26.4	3.6
CCOc1cc(C2NC(=O)NC(c3ccccc3)=C2C(=O)c2ccccc2)c(Br)cc1OCC(=O)O (stereo not drawn)	0.5	3.0	6.9	-0.8	-2.7	-3.3
COCCN(Cc1nnc(-c2cccs2)o1)C(=O)CN1C(=O)NC2(CCCCC2)C1=O	0.6	-7.4	12.1	3.2	12.9	6.5
Cc1ccc(CCNS(=O)(=O)c2ccc3c(c2)NC(=O)CCS3)cc1	7.0	-7.6	1.8	2.1	4.8	-14.1
O=C(NCc1ccncc1)Nc1cccc(Cl)c1	1.3	-6.5	1.8	-6.8	1.1	-5.0

Screening results as filed in PubChem.
